High-throughput results from PubChem.
NPR1 activator: GC-A stimulated cGMP production enhancers – HEK293 GC-A cells, cGMP TR-FRET, EC30 ANP, primary screen; activation, % at 10 µM; Atrial natriuretic peptide receptor 1 (Homo sapiens), P16066; 0% at EC30 ANP, 100% saturating ANP; hit rate 0.14% among 370,000; in the data active = activation above about 40%
GASC-1 inh: inhibitors of GASC-1 histone demethylase, primary screen, biochemical, fluorescence, DELFIA europium; GST-JMJD2C(1-420) H3K9me3 demethylation; inhibition, % at 2.35 µM; hit rate 0.069% among 330,000;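 active = more than half of a compound's replicate wells show inhibition beyond 50%, single wells judged on their own value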;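 also: signal counts dimethyl H3K9 product captured on neutravidin plate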
Hep lipid drop: inhibitors of hepatocyte lipid droplet formation, primary screen, imaging, high-throughput imaging, BODIPY stain; AID 1656, 2009; hit rate 0.4% among 240,000; AML12 mouse hepatocytes, oleate lipid droplets; inhibition, % at 6.5 µM;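 active = lipid droplet intensity inhibited by at least 50%, with more than 500 cells counted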
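Assay system: AML12 hepatocytes (mouse) / Also added: 100 µM oleic acid challenge / Times: overnight treatment with compound plus oleate / Detection: high-content imaging of BODIPY-stained droplets and DAPI nuclei / Evaluation: % inhibition of lipid droplet signal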
NR3A LBD binder: binders of NR3A ligand-binding domain, primary screen, biophysical, differential scanning fluorimetry, uHTS; Tm shift relative to glycine control, % at 25 µM; Glutamate receptor ionotropic, NMDA 3A (GRIN3A) ligand-binding domain; NR3A LBD differential scanning fluorimetry, Tm shift; 0% = protein alone, 100% = glycine-bound protein; hit rate 2.5% among 340,000; AID 1259313, 2017;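 active = melting temperature shift of at least 10% of the positive control shift, at one fixed dose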
GC-B act: human GC-B receptor activators, primary screen, HEK293 GC-B cells, cGMP TR-FRET, EC30 CNP | hit rate 0.11% among 370,000 | activation, % at 10 µM | 0% at EC30 CNP, 100% saturating CNP | Atrial natriuretic peptide receptor 2 (Homo sapiens), P20594;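 active = activation at 10 µM reaching about 35% in either raw or pattern-adjusted values, limit read from the data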
aDG glyco act: activators of alpha-DG glycosylation, primary screen, uHTS, Pro5-aDG cells, AlphaScreen | hit rate 0.22% among 360,000 | activation, % at 10 µM | alpha-DG glycosylation AlphaScreen (IIH6); 0% Pro5, 100% B10-LARGE cell signal;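 active = activation of at least 8% versus controls, or a plate z-score of at least 8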;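 also: Pro5 are CHO cells carrying HIG-tagged alpha-DG that lacks glycosylation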
Lipid drop inh: hepatocyte lipid droplet accumulation inhibitors, confirmation, imaging, AML12 mouse hepatocytes, single concentration, high-content. shares compounds with Hep lipid drop. BODIPY lipid droplet imaging; droplets induced with 100 µM oleic acid. inhibition, % at 5.2 µM. hit rate 65% among 870. AID 463183, 2010;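 active = inhibition of lipid droplet metric at least 50%, with more than 300 cells in each of four replicates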
AML12 cytotox: AML12 hepatocyte cytotoxicity, counter-screen for hepatic lipid droplet formation project, imaging, DAPI nuclear morphology imaging. shares compounds with Hep lipid drop. AML12 mouse hepatocytes; hits give high values; cells fed 100 µM oleate overnight. z-score at 5 µM. hit rate 3% among 870. AID 463200, 2010; in the data active = z-score above about 6.3;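 also: compound exposure lasted overnight at 37 °C before fixation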
aDG conf: alpha-DG glycosylation enhancers, retest, confirmation, single concentration, Pro5-aDG cells; shares compounds with aDG glyco act; IIH6 AlphaLISA; scaled to LARGE-overexpressing B10 cells as 100%; activation, % at 10 µM (by protocol); hit rate 17% among 600; AID 651671, 2012;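 active = activation of at least 7% in one or more replicates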;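 also: cells exposed to compound for two days before detection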
Of the large screens only hits and unclear results are named; the others gave an inactive call (follow-up assays come after a bar, where shown). Most compounds without a hit are left out; they make up all but 3% or so of the library.

O=C(C(=O)N1CCOCC1)c1cn(CCCOc2ccccc2)c2ccccc12	none
CC1(C)CN=C(Nc2ccc(F)c(F)c2)S1	none (no result: Hep lipid drop)
O=C(Nc1cccc(Cl)c1)OC1CN2CCC1CC2 (stereo not drawn)	NR3A LBD binder 42
c1ccc2c(c1)[nH]c1cnccc12	NR3A LBD binder 14
O=C(Nc1ccc(Cl)cc1)N1CC2CC(C1)c1cccc(=O)n1C2 (stereo not drawn)	NR3A LBD binder 11
CCc1ccc(-n2c(O)c(C(C)=O)c(=O)[nH]c2=O)cc1 (tested in a mixture with another compound)	Hep lipid drop 70 | Lipid drop inh inactive | AML12 cytotox inactive
CC(C)(C)n1nnnc1C1CN=C(c2ccccc2)c2cc(Cl)ccc2N1 (stereo not drawn)	none (no result: GASC-1 inh, Hep lipid drop, NR3A LBD binder, aDG glyco act)
CC(C)(C)n1nnnc1C1CN=C(c2ccccc2)c2ccccc2N1 (stereo not drawn)	none (no result: GASC-1 inh, Hep lipid drop, NR3A LBD binder, aDG glyco act)
CCN1CCOC(c2ccccc2)C1 (stereo not drawn)	none (no result: GASC-1 inh, Hep lipid drop)
O=S(=O)(c1ccc2ccccc2c1)N1Cc2cc(Br)ccc2-n2nncc2C1	none (no result: GASC-1 inh, Hep lipid drop, NR3A LBD binder, aDG glyco act)
CCOC(=O)CC[C@@H]1CC[C@]2(CCCN(Cc3ccncc3)C2)O1	none (no result: GASC-1 inh, Hep lipid drop, NR3A LBD binder, aDG glyco act)
O=C(NCc1ccccc1)c1cccn(Cc2ccccc2)c1=O	none
O=C(c1cc(C(=O)NCc2ccccc2)c(=O)n(Cc2ccccc2)c1)c1cc(Cl)ccc1O	NR3A LBD binder 13
Cc1cc(O)c2c(c1)C(=O)[C@@]13C(=C2O)C(=O)[C@H]2C(O)[C@@H]1[C@H]1C(O)[C@@H]3C(=O)C3=C(O)c4c(O)cc(C)cc4C(=O)[C@@]312 (stereo partly drawn)	none (no result: GASC-1 inh, Hep lipid drop, NR3A LBD binder, aDG glyco act)
COc1ccc(CCNC(=O)c2c(N)n(CCN3CCOCC3)c3nc4ccccc4nc23)cc1	none
Nc1c(C(=O)NCCc2ccccc2)c2nc3ccccc3nc2n1CCN1CCOCC1	NR3A LBD binder 12
N#CCC[C@@H]1CC[C@]2(CCCN(Cc3ccncc3)C2)O1	none (no result: GASC-1 inh, Hep lipid drop, NR3A LBD binder, aDG glyco act)
O=C(Nc1ccc(Cl)cc1)OC1CN2CCC1CC2 (stereo not drawn)	none
COc1cccc(C(=O)NCCN2CCC3(CC2)C(=O)NCN3c2ccccc2)c1	none (no result: GASC-1 inh, Hep lipid drop, NR3A LBD binder, aDG glyco act)
CN(Cc1ccccc1)Cc1ccccc1OC(=O)N(C)C	aDG glyco act 58 (no result: Hep lipid drop) | aDG conf inactive
CC1C(c2ccccc2)OCCN1C (stereo not drawn)	NR3A LBD binder 11 (no result: GASC-1 inh, Hep lipid drop)
CC(=O)c1cn(CCCOc2ccccc2)c2ccccc12	aDG glyco act 6.3 | aDG conf inactive
Cc1cccc(NP(=O)(Oc2ccccc2F)Oc2ccccc2F)c1C	NR3A LBD binder 24
O=C(Nc1ccc(Br)cc1)N1C[C@H]2C[C@@H](C1)c1cccc(=O)n1C2	none
CC[C@@H]1C[C@H]2CC[C@H](O2)[C@H](C)C(=O)O[C@@H](C)C[C@@H]2CC[C@@H](O2)[C@@H](C)C(=O)O[C@H](C)C[C@H]2CC[C@H](O2)[C@H](C)C(=O)O[C@@H](C)C[C@@H]2CC[C@@H](O2)[C@@H](C)C(=O)O1	none (no result: GASC-1 inh, Hep lipid drop, NR3A LBD binder, aDG glyco act)
CC1(C)CN=C(Nc2ccc(F)c(Cl)c2)S1	Hep lipid drop 116 | Lipid drop inh inactive | AML12 cytotox inactive
c1ccc(C2OCCN3CCCCC23)cc1 (stereo not drawn)	NR3A LBD binder 11 (no result: GASC-1 inh)
Cc1ccnc(-n2c(C)nc3ccccc3c2=O)c1	aDG glyco act 7.8 | aDG conf 0.6
